The values that follow come from ChEMBL document CHEMBL1128498, “Synthesis and antitumor activity of various 6-demethylmitomycins and 6-demethyl-6-halomitomycins” (1995).

The ED50 is the dose at which the effect has come halfway, by size or by number of responders.

Test [1] has as its system HeLa. In words: Inhibition of HeLa S3 cell growth relative to mitomycin C action (ratio of IC50 values). It is filed as functional, Homo sapiens. In short, it runs like this:
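HeLa S3 cells plated on day 0 and exposed to drug for 1 h on day 1. IC50 is the concentration giving 50% growth inhibition, taken from the concentration-response curve. Reported as IC50 of test compound divided by IC50 of mitomycin C.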

The species named for test [2] is Mus musculus. Briefly: T/C value was measured as tumor volume in the treated versus control mice. The test is classed as functional. The gist of the method:
(§1)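 Sarcoma 180 cells inoculated sc into the axillary region of ddY mice on day 0; compound given iv on day 1. Tumor volume compared treated versus control (T/C). ED50 is the dose giving 50% inhibition of tumor growth, from the dose-response curve. Optimal dose also recorded.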

Test [3] is described as follows: Optimal dose was measured against sarcoma 180 cell in mice. The test is classed as functional, Mus musculus. The gist of the method:
as §1

The species named for test [4] is Mus musculus. Briefly: 50% inhibition of solid tumor growth (Sarcoma 180 cells) in mice. It is filed as functional. In short, it runs like this: as §1

Turning to `COC1=CC(=O)C2=C(C1=O)[C@@H](COC(N)=O)[C@@]1(OC)[C@@H]3[C@H](CN21)N3C` (stereo not given in full), the IC50 ratio in test [1] was determined as 0.29. In test [2], this compound showed a T/C of 0.36. Further, the OD in test [3] came out at 10 mg/kg. Moreover, the ED50 in test [4] came to 7.1 mg/kg.

In the case of `COC1=CC(=O)C2=C(C1=O)[C@H](COC(N)=O)[C@@]1(O)[C@@H]3[C@H](CN21)N3C` (stereo not given in full), the IC50 ratio in test [1] came to 16. Also, in test [2], the T/C worked out at 0.31. For the same compound, the OD in test [3] amounted to 20 mg/kg. It took a dose of 11 mg/kg to reach the 50% effect level in test [4] (ED50).

As for `COC1=C(Br)C(=O)C2=C(C1=O)[C@@H](COC(N)=O)[C@@]1(OC)[C@H]3N[C@H]3CN21`, in test [1], the IC50 ratio was determined as 1.9. Further, the T/C in test [2] amounted to 0.47. For the same compound, in test [3], the OD is 14 mg/kg. For the same compound, it took a dose of 8.4 mg/kg to reach the 50% effect level in test [4] (ED50).

For the compound `CN1[C@H]2[C@@H]1CN1C3=C(C(=O)C(N)=C(Br)C3=O)[C@H](COC(N)=O)[C@@]21O` (stereo not given in full), the IC50 ratio in test [1] is recorded as above 35. In test [2], the T/C stood at 0.55. In test [3], this compound came in with an OD of 30 mg/kg.

Take `CC1=C(N)C(=O)C2=C(C1=O)N1C[C@H]3[C@H](N3C)[C@]1(O)[C@H]2COC(N)=O` (stereo not given in full): the IC50 ratio in test [1] is listed as above 20. For the same compound, the T/C in test [2] was 0.59. For the same compound, in test [3], the OD stood at 100 mg/kg.

Turning to `CN1[C@H]2[C@@H]1CN1C3=C(C(=O)C(N)=CC3=O)[C@H](COC(N)=O)[C@@]21O` (stereo not given in full), the IC50 ratio in test [1] is reported as above 71. The same compound came in with a T/C in test [2] of 0.26. Further, in test [3], the OD was determined as 100 mg/kg. The same compound displayed a 50% effective dose (ED50) in test [4] of 33 mg/kg.

As to `CO[C@@]12[C@H](COC(N)=O)C3=C(C(=O)C=C(N)C3=O)N1C[C@@H]1N[C@@H]12`, in test [1], the IC50 ratio came out at 3.2. Also, the T/C in test [2] was determined as 0.25. The OD in test [3] worked out at 5 mg/kg. In test [4], this compound came in with an ED50 of 2.6 mg/kg.

`COC1=CC(=O)C2=C(C1=O)[C@@H](COC(N)=O)[C@@]1(OC)[C@H]3N[C@H]3CN21`: the IC50 ratio in test [1] was 0.3. Also, in test [2], the T/C was determined as 0.45. The OD in test [3] stood at 2 mg/kg. In addition, the 50% effect level in test [4] (ED50) was put at a dose of 1.6 mg/kg.

For the compound `CN1[C@H]2[C@@H]1CN1C3=C(C(=O)C(N)=C(Cl)C3=O)[C@H](COC(N)=O)[C@@]21O` (stereo not given in full), in test [1], the IC50 ratio is above 20. The same compound gave a T/C in test [2] of 0.43. The same compound displayed an OD in test [3] of 20 mg/kg. Besides, the ED50 in test [4] turned out to be 17 mg/kg.

Take `COC1=C(Br)C(=O)C2=C(C1=O)[C@@H](COC(N)=O)[C@@]1(OC)[C@@H]3[C@H](CN21)N3C` (stereo not given in full): the IC50 ratio in test [1] is recorded as above 4.8. In test [2], this compound had a T/C of 0.97. Further, the OD in test [3] stood at 14 mg/kg.

As to `CO[C@@]12[C@H](COC(N)=O)C3=C(C(=O)C(Cl)=C(N)C3=O)N1C[C@@H]1N[C@@H]12`, the IC50 ratio in test [1] turned out to be 0.37. This compound showed a T/C in test [2] of 0.14. The compound further gave an OD in test [3] of 2.7 mg/kg. Besides, the median effective dose (ED50) in test [4] came to 1.4 mg/kg.

Turning to `COC1=C(Br)C(=O)C2=C(C1=O)[C@H](COC(N)=O)[C@@]1(O)[C@@H]3[C@H](CN21)N3C` (stereo not given in full), the IC50 ratio in test [1] is listed as above 3.7. Also, in test [2], the T/C was found to be 0.44. This compound displayed an OD in test [3] of 30 mg/kg. Further, the ED50 in test [4] stood at 22 mg/kg.

`CO[C@@]12[C@H](COC(N)=O)C3=C(C(=O)C(Cl)=C(N)C3=O)N1C[C@H]1[C@@H]2N1C` (stereo not given in full): the IC50 ratio in test [1] amounted to 0.76. Also, the T/C in test [2] worked out at 0.11. The OD in test [3] is 4 mg/kg. Besides, the ED50 in test [4] came out at 2.3 mg/kg.

Turning to `CO[C@@]12[C@H](COC(N)=O)C3=C(C(=O)C(Br)=C(N)C3=O)N1C[C@H]1[C@@H]2N1C` (stereo not given in full), the IC50 ratio in test [1] is reported as 1.9. In test [2], this compound gave a T/C of 0.63. Further, the OD in test [3] amounted to 4 mg/kg.

Consider `CO[C@@]12[C@H](COC(N)=O)C3=C(C(=O)C=C(N)C3=O)N1C[C@H]1[C@@H]2N1C` (stereo not given in full), for which the IC50 ratio in test [1] stood at 16. Further, in test [2], the T/C was found to be 0.08. In addition, the OD in test [3] came out at 20 mg/kg. The 50% effect level in test [4] (ED50) was put at a dose of 8.4 mg/kg.

In the case of `COC1=C(Cl)C(=O)C2=C(C1=O)[C@H](COC(N)=O)[C@@]1(O)[C@@H]3[C@H](CN21)N3C` (stereo not given in full), in test [1], the IC50 ratio was 11. Further, the T/C in test [2] was 0.62. This compound also registered an OD in test [3] of 20 mg/kg.

For `COC1=C(Cl)C(=O)C2=C(C1=O)[C@@H](COC(N)=O)[C@@]1(OC)[C@H]3N[C@H]3CN21`, in test [1], the IC50 ratio amounted to 2.5.

As for `COC1=C(C)C(=O)C2=C(C1=O)[C@@H](COC(N)=O)[C@@]1(OC)[C@H]3N[C@H]3CN21` [MITOMYCIN A], in test [1], the IC50 ratio came to 0.0035. In test [2], this compound gave a T/C of 0.2. In test [3], this compound yielded an OD of 1.8 mg/kg. In test [4], this compound gave an ED50 of 1.3 mg/kg.

Consider `COC1=C(C)C(=O)C2=C(C1=O)[C@H](COC(N)=O)[C@@]1(O)[C@@H]3[C@H](CN21)N3C` (stereo not given in full) [MITOMYCIN B], for which the IC50 ratio in test [1] is on record as 0.29. The compound further had a T/C in test [2] of 0.37. In test [3], this compound displayed an OD of 4 mg/kg. In addition, the ED50 in test [4] amounted to 2.8 mg/kg.

On to `CO[C@@]12[C@H](COC(N)=O)C3=C(C(=O)C(C)=C(N)C3=O)N1C[C@@H]1N[C@@H]12` [MITOMYCIN], for which, in test [1], the IC50 ratio was 0.49. In test [2], the T/C was 0.27. The compound further displayed an OD in test [3] of 3.1 mg/kg. Further, the ED50 in test [4] is 1.6 mg/kg.

Consider `COC1=C(C)C(=O)C2=C(C1=O)[C@@H](COC(N)=O)[C@@]1(OC)[C@@H]3[C@H](CN21)N3C` (stereo not given in full) [N-METHYL-MITOMYCIN A], for which the IC50 ratio in test [1] is below 0.031. In addition, in test [2], the T/C came to 0.32. Moreover, in test [3], the OD was determined as 8 mg/kg. The compound also registered an ED50 in test [4] of 6.5 mg/kg.

Take `CO[C@@]12[C@H](COC(N)=O)C3=C(C(=O)C(C)=C(N)C3=O)N1C[C@H]1[C@@H]2N1C` (stereo not given in full) [PORFIROMYCIN]: the IC50 ratio in test [1] is 9.5. For the same compound, the T/C in test [2] is 0.23. In addition, the OD in test [3] worked out at 40 mg/kg. Further, the 50% effect level in test [4] (ED50) was put at a dose of 16 mg/kg.
